Experiments:
Homo sapiens [1] = species on record: Homo sapiens; assay: Selectivity ratio of Ki for progesterone receptor (unknown origin) to Ki for glucocorticoid receptor (unknown origin)
Androgen receptor = molecular target: T1, Androgen receptor (Homo sapiens, UniProt P10275); assay: Binding affinity to androgen receptor (unknown origin) by fluorescence polarization assay
T1 sequence (P10275 whole entry): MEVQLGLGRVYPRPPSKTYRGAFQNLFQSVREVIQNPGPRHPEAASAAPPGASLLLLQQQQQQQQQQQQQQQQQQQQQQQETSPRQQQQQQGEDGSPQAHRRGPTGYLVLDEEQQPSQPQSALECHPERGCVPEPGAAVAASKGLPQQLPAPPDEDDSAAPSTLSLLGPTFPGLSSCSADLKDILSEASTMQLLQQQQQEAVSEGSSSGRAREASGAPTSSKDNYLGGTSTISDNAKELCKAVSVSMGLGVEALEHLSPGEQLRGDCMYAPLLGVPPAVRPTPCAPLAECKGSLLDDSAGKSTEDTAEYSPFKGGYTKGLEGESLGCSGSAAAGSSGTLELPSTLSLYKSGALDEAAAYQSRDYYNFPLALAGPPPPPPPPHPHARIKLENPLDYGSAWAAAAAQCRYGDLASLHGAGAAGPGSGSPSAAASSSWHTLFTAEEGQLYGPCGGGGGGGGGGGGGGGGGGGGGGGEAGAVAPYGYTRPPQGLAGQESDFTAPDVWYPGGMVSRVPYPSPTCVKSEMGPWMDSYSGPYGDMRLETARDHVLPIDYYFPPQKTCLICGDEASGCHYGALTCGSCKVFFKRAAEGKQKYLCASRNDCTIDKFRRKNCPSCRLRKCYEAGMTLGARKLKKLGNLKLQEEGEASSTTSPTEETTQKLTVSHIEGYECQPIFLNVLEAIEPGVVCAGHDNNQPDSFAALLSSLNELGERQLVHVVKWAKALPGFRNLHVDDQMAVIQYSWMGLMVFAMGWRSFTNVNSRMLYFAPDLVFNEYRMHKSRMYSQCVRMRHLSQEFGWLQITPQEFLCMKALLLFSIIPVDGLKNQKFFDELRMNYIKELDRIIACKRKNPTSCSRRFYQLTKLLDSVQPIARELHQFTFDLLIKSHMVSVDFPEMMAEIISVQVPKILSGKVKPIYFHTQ
Method in brief: (§1)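 Fluorescence polarization competition between test compound and a fluorescently labeled ligand for full-length receptor or its ligand binding domain. IC50 from a four-parameter logistic fit of the polarization signal, converted to Ki with Cheng–Prusoff […]. Means of duplicate experiments.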

[2] = molecular target: T2, Glucocorticoid receptor (Homo sapiens) (UniProt P04150); assay: Agonist activity at glucocorticoid receptor in human A549 cells assessed as inhibition of PMA-induced AP-1 activation by luciferase reporter gene assay relative to dexamethasone; type: cell-based
T2 sequence (whole entry): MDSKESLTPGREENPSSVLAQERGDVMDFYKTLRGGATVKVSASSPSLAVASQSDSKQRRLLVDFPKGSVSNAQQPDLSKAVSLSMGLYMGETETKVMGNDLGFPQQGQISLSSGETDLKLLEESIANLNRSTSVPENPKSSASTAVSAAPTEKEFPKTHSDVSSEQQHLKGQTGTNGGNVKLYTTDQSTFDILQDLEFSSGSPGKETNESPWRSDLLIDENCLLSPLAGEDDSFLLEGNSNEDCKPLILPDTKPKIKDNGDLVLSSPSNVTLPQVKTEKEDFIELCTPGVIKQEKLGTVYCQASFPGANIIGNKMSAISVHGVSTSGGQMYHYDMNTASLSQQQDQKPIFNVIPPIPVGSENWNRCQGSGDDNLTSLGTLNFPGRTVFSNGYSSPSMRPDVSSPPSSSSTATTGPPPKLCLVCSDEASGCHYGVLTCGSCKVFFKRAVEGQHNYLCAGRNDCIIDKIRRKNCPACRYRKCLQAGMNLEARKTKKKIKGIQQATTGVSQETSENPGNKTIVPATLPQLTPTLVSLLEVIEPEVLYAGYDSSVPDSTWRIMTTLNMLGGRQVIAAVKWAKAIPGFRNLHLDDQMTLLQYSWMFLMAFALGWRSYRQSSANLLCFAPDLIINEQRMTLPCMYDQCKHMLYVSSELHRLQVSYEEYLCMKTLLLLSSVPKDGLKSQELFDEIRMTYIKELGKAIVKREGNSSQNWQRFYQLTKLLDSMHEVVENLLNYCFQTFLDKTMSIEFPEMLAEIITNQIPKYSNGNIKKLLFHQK
Method in brief: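 A549 lung epithelial cells stably carrying a luciferase reporter with 5 copies of the AP-1 response element; AP-1 induced with PMA (15 ng/ml). Compound inhibition of induction read as decreased luciferase. […] Means of two or more experiments in triplicate.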

Glucocorticoid receptor = molecular target: T3, Glucocorticoid receptor (Homo sapiens, UniProt P04150); assay: Agonist activity at glucocorticoid receptor in human A549 cells assessed as inhibition of PMA-induced AP-1 activation by luciferase reporter gene assay; type: cell-based
T3 sequence (P04150 whole entry): T2 sequence (whole entry)

Homo sapiens [3] = species on record: Homo sapiens; assay: Selectivity ratio of Ki for androgen receptor (unknown origin) to Ki for glucocorticoid receptor (unknown origin)
Progesterone receptor = molecular target: T4, Progesterone receptor (Homo sapiens, UniProt P06401); assay: Binding affinity to progesterone receptor (unknown origin) by fluorescence polarization assay; method in brief: as §1
T4 sequence (P06401 whole entry): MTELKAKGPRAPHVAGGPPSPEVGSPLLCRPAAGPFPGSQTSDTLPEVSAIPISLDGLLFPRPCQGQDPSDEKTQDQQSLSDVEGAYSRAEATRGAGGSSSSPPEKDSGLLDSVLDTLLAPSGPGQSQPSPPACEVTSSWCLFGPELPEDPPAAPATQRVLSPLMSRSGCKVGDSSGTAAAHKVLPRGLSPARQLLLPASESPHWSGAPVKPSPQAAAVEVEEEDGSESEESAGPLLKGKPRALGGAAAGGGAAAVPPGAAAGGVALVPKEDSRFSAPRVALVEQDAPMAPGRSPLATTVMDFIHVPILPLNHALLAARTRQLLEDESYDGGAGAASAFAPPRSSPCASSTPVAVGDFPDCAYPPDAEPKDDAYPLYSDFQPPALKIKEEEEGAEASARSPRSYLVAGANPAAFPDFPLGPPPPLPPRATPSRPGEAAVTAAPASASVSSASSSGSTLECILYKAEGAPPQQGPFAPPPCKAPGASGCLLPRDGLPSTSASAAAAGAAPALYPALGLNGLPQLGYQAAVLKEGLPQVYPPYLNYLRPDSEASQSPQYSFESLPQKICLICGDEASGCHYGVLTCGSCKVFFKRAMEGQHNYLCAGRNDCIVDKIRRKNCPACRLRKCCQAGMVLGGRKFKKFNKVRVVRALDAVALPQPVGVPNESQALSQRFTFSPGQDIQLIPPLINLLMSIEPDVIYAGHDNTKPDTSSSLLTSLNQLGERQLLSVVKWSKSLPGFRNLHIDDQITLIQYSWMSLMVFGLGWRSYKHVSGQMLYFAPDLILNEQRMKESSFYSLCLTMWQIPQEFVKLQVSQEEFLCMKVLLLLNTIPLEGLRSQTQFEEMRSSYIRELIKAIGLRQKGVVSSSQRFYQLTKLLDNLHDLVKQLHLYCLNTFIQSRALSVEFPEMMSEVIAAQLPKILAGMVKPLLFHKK

| Compound | Ratio Ki (Homo sapiens [1]) | Ki (Androgen receptor) [µM] | Efficacy [2] [%] | EC50 (Glucocorticoid receptor) [µM] | Ratio Ki (Homo sapiens [3]) | Ki (Progesterone receptor) [µM] |
| --- | --- | --- | --- | --- | --- | --- |
| CCCC(c1ccc2c(cnn2-c2ccc(F)cc2)c1)C(C)(C)C(=O)Nc1nncs1 (racemic) | 10 | 2.51 | 60 | 0.018 | > 1000 | 0.109 |
| CC(C(=O)Nc1nncs1)[C@@H](c1ccccc1)c1ccc2c(cnn2-c2ccc(F)cc2)c1 (single isomer, unassigned; diastereomer 2) | – | 0.243 | – | – | – | 0.214 |
| CC(C(=O)Nc1nncs1)[C@@H](c1ccccc1)c1ccc2c(cnn2-c2ccc(F)cc2)c1 (single isomer, unassigned; diastereomer 3) | – | > 4.17 | – | – | – | 0.022 |
